In the library only some 9.4% were active in any assay of this set; here they are far more common.
Lmaj promast: inhibitors of Leishmania major promastigote growth | Leishmania major promastigotes, resazurin fluorescence viability | inhibition, % at 10 µM | actives 9% (n = 200,000) | AID 1063; in the data active means inhibition above about 50%;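 further: promastigotes grown with compound for 44 hours at 28 °C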
T cruzi repl: T. cruzi replication inhibition | T. cruzi beta-gal in NIH3T3, luminescence, 90 h | inhibition, % (test concentration not listed) | actives 1.4% (n = 300,000) | AID 1885;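 active means mean inhibition across valid replicates above about 55%, limit read from the data; inconclusive means mean below that limit but half or more replicates reach it; inactive means mean below it, under half of replicates reach it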;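 further: signal also drops with host cell toxicity which is not excluded here; higher percent means less beta-gal luminescence so fewer parasites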
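Assay system: NIH/3T3 host cells with β-galactosidase reporter T. cruzi; input: 5,000 host fibroblasts per well; compound: single 50 nL compound addition per well in DMSO; timing: ≥90 h infection period, 3 h prior cell attachment; measured by: GalScreen β-gal luminescence, detergent lysis, 60 min; evaluation: percent inhibition of parasite-derived β-gal signal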
Mdm2-MdmX inh: inhibitors of human Mdm2/MdmX interaction; inhibition, % at 8 µM; actives 3% (n = 330,000); SaOS-2 split-luciferase Mdm2/MdmX complementation, luminescence;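 active means inhibition of at least 50% at 8 µM in the primary screen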
Target sequence (O15151 whole entry, looked up): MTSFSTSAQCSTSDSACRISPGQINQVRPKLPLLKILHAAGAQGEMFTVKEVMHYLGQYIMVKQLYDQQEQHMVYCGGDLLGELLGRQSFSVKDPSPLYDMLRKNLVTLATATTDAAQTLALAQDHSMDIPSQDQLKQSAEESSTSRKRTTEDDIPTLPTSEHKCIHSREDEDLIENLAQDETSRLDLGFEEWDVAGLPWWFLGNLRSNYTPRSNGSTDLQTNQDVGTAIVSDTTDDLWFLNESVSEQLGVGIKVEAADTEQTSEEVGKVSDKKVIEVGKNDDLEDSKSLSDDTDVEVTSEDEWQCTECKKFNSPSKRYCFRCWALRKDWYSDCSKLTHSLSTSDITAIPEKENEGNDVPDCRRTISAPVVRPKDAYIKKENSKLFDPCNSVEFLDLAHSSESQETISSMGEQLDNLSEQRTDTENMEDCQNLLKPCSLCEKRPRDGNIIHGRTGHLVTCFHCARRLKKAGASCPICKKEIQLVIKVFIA
Target sequence (Q00987 whole entry, looked up): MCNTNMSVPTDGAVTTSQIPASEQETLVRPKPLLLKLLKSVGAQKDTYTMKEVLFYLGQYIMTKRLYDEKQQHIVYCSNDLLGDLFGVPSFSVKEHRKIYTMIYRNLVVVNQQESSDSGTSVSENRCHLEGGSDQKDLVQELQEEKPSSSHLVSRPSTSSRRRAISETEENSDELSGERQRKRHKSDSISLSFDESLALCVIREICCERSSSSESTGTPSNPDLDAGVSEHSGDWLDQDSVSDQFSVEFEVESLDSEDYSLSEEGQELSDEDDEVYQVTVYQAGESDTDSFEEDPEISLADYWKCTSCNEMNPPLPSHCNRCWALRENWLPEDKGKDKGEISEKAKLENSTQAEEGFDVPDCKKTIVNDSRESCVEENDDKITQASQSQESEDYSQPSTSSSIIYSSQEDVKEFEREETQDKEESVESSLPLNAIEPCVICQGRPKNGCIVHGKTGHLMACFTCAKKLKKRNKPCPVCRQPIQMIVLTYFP
Beta apoptosis: beta cell apoptosis inhibition. INS-1E cytokine-induced death, ATP luminescence, 48 h; percent of positive-control rescue, neutral wells zero. protection from apoptosis, % (test concentration not listed). actives 0.8% (n = 300,000). AID 435005;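 active means Every replicate reaches about 75%, or at least half do and their mean reaches it too, limit read from the data; inconclusive means At least half of replicates reach the limit but their mean does not; inactive means Under half of replicates reach the limit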;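 further: higher means more ATP so stronger rescue from cytokine killing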
SKKanGAS inh: inhibitors of SKKanGAS S. pyogenes growth in kanamycin (SK-promoter or general growth effect) | BacTiter-Glo, 6 h | inhibition, % at 7.5 µM | actives 1.3% (n = 300,000) | AID 1662;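 active means mean replicate score, as percent of positive control median, at least 50; inconclusive means mean below 50 but one replicate at or above 50; inactive means mean and every replicate below 50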;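 further: strain carries kanamycin resistance gene driven by streptokinase promoter and grows in 40 µg/ml kanamycin; loss of luminescence reflects streptokinase promoter inhibition or plain growth inhibition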
CSC inhib: blocks cancer stem cells; inhibition, % at 7.5 µM; AID 2717; actives 1.1% (n = 300,000); cancer stem cell-like cells viability, luminescence; in the data active means inhibition above about 75%; inconclusive means no clear call, values can overlap the other calls; tested in HMLE shEcad cells
Mdm2 MdmX conf: confirmation of human Mdm2/MdmX interaction inhibitors | shares compounds with Mdm2-MdmX inh | Mdm2-MdmX binding, luminescent assay | inhibition, % at 8 µM | actives 55% (n = 10,000) | AID 489028; in the data active means inhibition above about 40%
Full FLuc ctr: full-length luciferase inhibition in Mdm2/MdmX counter-screen | actives 77% (n = 6,200) | shares compounds with Mdm2-MdmX inh | inhibition, % at 8 µM | SaOS-2 full-length luciferase counterscreen, luminescence | AID 504607;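 active means mean inhibition at 8 µM reaching about 37%, which flags the compound as non-specific, limit read from the data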;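 further: p53-null SaOS-2 cells with luciferase driven by a doxycycline-inducible promoter; compound on cells about two nights before reading with doxycycline added after day one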
Hits are given with their value; - = inactive; ? = inconclusive; . = no result shown; + = active, no number.

SMILES	Lmaj promast	T cruzi repl	Mdm2-MdmX inh	Beta apoptosis	SKKanGAS inh	CSC inhib	Mdm2 MdmX conf	Full FLuc ctr
O=C(Cc1ccc2c(c1)OCCO2)Nc1cccc(S(=O)(=O)N2CCOCC2)c1	.	.	-	-	.	.	.	.
CCc1noc(C)c1C(=O)N1CCN(S(=O)(=O)c2cccs2)CC1	.	-	-	-	-	-	.	.
CCN1C(=O)c2cccc3c(S(=O)(=O)Nc4nc(C)cs4)ccc1c23	-	-	73	-	-	-	-	.
Cc1cccc(/C=N/NC(=O)c2c(-c3ccccc3)noc2C)c1O	.	-	66.7	92.3	-	-	69.0	-
CC(=O)c1cc(C(=O)N2CCCC(CCC(=O)N(C)CCc3ccccn3)C2)cs1 (centres undefined)	-	-	-	-	-	-	.	.
NC(N)=Nc1nc(-c2ccccc2)c2ccccc2n1	98	81	62	.	-	-	-	.
O=C(Nc1ccccc1)N1CCCC(CNS(=O)(=O)Cc2ccccc2)C1 (centres undefined)	-	-	-	-	-	-	.	.
Cc1nn(Cc2ccccc2)c(C)c1NC(=O)CCCn1nc([N+](=O)[O-])cc1C	-	-	-	-	-	-	.	.
COc1ccc(Nc2nc(-c3ccccc3)nc3ccccc23)cc1S(=O)(=O)N1CCOCC1	.	?	78.6	-	-	-	77.2	63.4
CC(C)(C)n1nc2c(c1NC(=O)c1ccc(Cl)c([N+](=O)[O-])c1)CS(=O)(=O)C2	.	-	-	-	-	-	.	.
COc1ccc(-c2cncnc2-c2ccc(OC)cc2O)cc1	.	-	62	-	-	-	62	-
O=C(Nc1ccc(F)cc1)c1nc[nH]c1C(=O)Nc1ccc([N+](=O)[O-])cc1	92	-	92	-	.	-	-	.
CC(C)NS(=O)(=O)c1ccc(CCC(=O)N2CCCCC2)cc1	-	-	-	-	-	-	.	.
CCCNC(=O)C(=O)NCC(c1ccc2c(c1)OCO2)N1CCN(c2ccc(F)cc2)CC1 (centres undefined)	.	-	-	-	-	-	.	.
CCOC(=O)[C@H]1[C@H]2COc3ccc(C)cc3[C@@H]2N2C(=O)c3ccc(Cl)cc3NC(=O)[C@@]12C	.	.	-	-	.	-	.	.
O=c1[nH]cc(S(=O)(=O)Nc2ccc3c(c2)OCO3)c(=O)[nH]1	.	-	-	-	-	-	.	.
CC1CN(C(=O)COC(=O)c2ccc(F)cc2Cl)CC(C)O1 (centres undefined)	.	-	-	-	-	-	.	.
CCc1ccc(OCC(=O)NNC(=O)Cc2cccs2)cc1	-	-	-	-	-	.	.	.
Cc1ccc(N2C(=O)/C(=C\c3ccc(C(C)C)cc3)N=C2SC2CCOC2=O)cc1 (centres undefined)	-	-	-	-	-	-	.	.
O=C(COc1ccc(F)cc1)Nc1nc(-c2ccccn2)cs1	.	-	64	-	69	-	70	62
NS(=O)(=O)c1ccc(N2N=C(c3ccc(Br)cc3)CC2c2ccc(F)cc2)cc1 (centres undefined)	95	-	72	-	72	125	-	75
O=S1(=O)CCN(Cc2ccccn2)CC1	.	-	-	-	-	-	.	.
COc1ccccc1C1CC(=O)Nc2cc3c(cc21)OCCO3 (centres undefined)	-	-	55	-	-	-	59	64
COC(=O)c1ccc(C)c(NS(=O)(=O)c2cn(C)nc2C)c1	.	-	-	-	-	-	.	.
COc1ccc(-c2cc(C(=O)Nc3ccccc3N3CCOCC3)c3ccccc3n2)cc1OC	64	-	53	-	-	-	58	75
SMILES	Lmaj promast	T cruzi repl	Mdm2-MdmX inh	Beta apoptosis	SKKanGAS inh	CSC inhib	Mdm2 MdmX conf	Full FLuc ctr
Cc1nc(Nc2nc(CSc3nc4ccccc4[nH]3)cc(=O)[nH]2)nc2ccccc12	-	-	55	-	-	195	65	61
Nc1nnnn1/N=C/C(Br)=C/c1ccccc1	-	-	100	-	-	122	93	50
FC(F)(F)c1cc(CCN2CCNC[C@@H]2CC2CCCCC2)cc(C(F)(F)F)c1	.	.	100	-	.	.	-	.
N/C(Cc1ccc([N+](=O)[O-])cc1)=N\OC(=O)C(c1ccccc1)c1ccccc1	-	-	70	-	-	-	50	79
COc1ccc(OC(C)C(=O)Nc2ccc([N+](=O)[O-])cc2)cc1 (centres undefined)	-	-	-	-	-	-	.	.
Cc1nnc(N2CCCC(C(=O)NCc3ccc(OC(C)C)cc3)C2)c2nn(-c3ccccc3)c(C)c12 (centres undefined)	.	-	52	-	-	-	-	.
Cc1c(-c2cccc(Cl)c2)nc2ccccc2c1C(=O)OC/C(O)=C(\C#N)c1nc2ccccc2[nH]1	-	-	70.0	97.2	57.6	97.7	-	.
COc1ccccc1NC(=O)c1oc2ccccc2c1NC(=O)c1cc(OC)c(OC)c(OC)c1	-	-	70	-	-	-	62	54
CCN1CCN(c2c(Cl)cccc2NC(=O)c2ccc([N+](=O)[O-])o2)CC1	.	-	55	103	-	-	-	.
Cc1cc(C(=O)COC(=O)c2ccc[nH]c2=O)c(C)n1C1CC1	-	-	-	-	-	-	.	.
Cc1c(C(=O)OC/C(O)=C(\C#N)c2nc3ccccc3[nH]2)oc2ccc(Br)cc12	.	-	84.6	-	-	-	-	.
CN(C)c1ncnc2c1ncn2C1OC(CO)C(O)C1O (centres undefined)	-	?	76	-	-	.	43	-
C/C(=N\NC(=O)COc1ccccc1-c1ccccc1)c1ccc(O)cc1O	.	77.4	64.0	80.8	86.4	-	46.6	37.2
O=C(CSc1nnc(-c2ccccc2Cl)o1)N1CCCC1	.	-	-	-	-	.	.	.
NC(N)=N/N=C/c1ccc(OCc2ccc(Cl)cc2)cc1	101	61	98	.	-	.	-	.
O=C(CNC(=O)c1ccccc1)N/N=C/c1ccccc1Cl	-	-	-	-	-	-	.	.
C=CCCOc1ccccc1C(N)=O	.	-	-	-	-	-	.	.
COc1ccc(Cc2nnc(SCC(=O)c3c(N)n(C4CC4)c(=O)[nH]c3=O)o2)cc1	.	.	-	-	.	.	.	.
O=C(CN1C(=O)NC2(CCCC2)C1=O)Nc1cc(C(F)(F)F)ccc1N1CCCCC1	.	-	-	-	-	-	.	.
CCN(CC)S(=O)(=O)c1ccc(C(=O)NCCN(C)C)cc1	-	-	-	-	-	-	.	.
O=C(c1ccc(F)c(S(=O)(=O)N2CCOCC2)c1)N1CCc2ccccc21	.	-	-	-	-	-	.	.
C/C(CCc1ccccc1)=N\NC(=O)C(=O)Nc1cccc(Cl)c1	-	-	-	-	-	-	.	.
C/C(=N\NC(=O)c1ccc(O)cc1)c1cccc(NC(=O)c2ccc(Cl)cc2)c1	.	-	58.3	-	-	-	-	.
O=C(Nc1ccc(N2CCCCC2)c(Cl)c1)c1cccnc1	-	-	66	-	-	.	46	50
